The Ki is the equilibrium dissociation constant of an inhibitor or competing ligand from its target. Low readings indicate tighter binding, high ones weaker binding.

Experimental findings from ChEMBL document CHEMBL1135442, “6-Chloropyridazin-3-yl derivatives active as nicotinic agents: synthesis, binding, and modeling studies” (J Med Chem, 2002) are described below.

This assay in a line: Inhibition of [3H]cytisine binding to rat cerebral cortical membrane neuronal Nicotinic acetylcholine receptor. Put shortly: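 Rat cerebral cortical membranes, thawed, washed, resuspended in Tris-HCl 50 mM buffer with NaCl 120, KCl 5, MgCl2 1, CaCl2 2.5 mM (pH 7.4 at 4 °C), centrifuged 45000g 20 min. 150-200 µg protein incubated with 0.7 nM [3H]-(-)-cytisine and varied test concentrations, 75 min at 4 °C, triplicate. Nonspecific binding defined with 10 µM (-)-nicotine. Ki values reported.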
For `CN1CCN(c2ccc(Cl)nn2)CC1`, the Ki is 14 nM. That is a double-digit nanomolar value.

As to `Clc1ccc(N2CCNCC2)nn1`, the Ki stood at 32 nM.

With `C[N+]1(C)C2CCC1CN(c1ccc(Cl)nn1)C2`, the inhibition constant (Ki) was 2.3 nM.

`CN1CCCN(c2ccc(Cl)nn2)CC1` had a Ki of 220 nM.

As for `C[N+]1(C)CCCN(c2ccc(Cl)nn2)CC1`, the Ki was 120 nM.

In turn, `Clc1ccc(N2CC3CCC(C2)N3)nn1` came in with a Ki of 4.1 nM. Against the preceding molecule, the Ki is about 29-fold lower.

Molecule `Clc1ccc(N2CCCNCC2)nn1` had an inhibition constant (Ki) of 1.5 nM.

`CN1C2CCC1CN(c1ccc(Cl)nn1)C2` returned an inhibitory constant (Ki) of 39 nM.
